Experimental data published in ChEMBL document CHEMBL1135765, “Synthesis of 3' '-substituted TSAO derivatives with anti-HIV-1 and anti-HIV-2 activity through an efficient palladium-catalyzed cross-coupling approach” (J Med Chem, 2002).

What was measured:
[1] = test system: Human immunodeficiency virus 2; assay: Effective concentration required to inhibit HIV-2 induced cytopathicity in CEM cell culture by 50%.; format: functional, organism-based; conditions: Human immunodeficiency virus 2, CCRF-CEM
In short: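 CEM cells at 4 × 10⁵/mL infected with HIV-1 or HIV-2 at ~100 CCID₅₀ per mL, mixed 1:1 with compound dilutions. Giant cell formation scored microscopically after 4 days. EC₅₀ is the concentration inhibiting virus-induced cytopathicity by 50%.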

[2] = test system: Human immunodeficiency virus 2; assay: Effective concentration required to inhibit HIV-2 induced cytopathicity in MT-4 cell culture by 50%.; format: functional, organism-based; conditions: Human immunodeficiency virus 2, MT4
In short: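 MT-4 cells at 3 × 10⁵/mL infected with HIV-1 or HIV-2 at ~100 CCID₅₀ per mL, mixed 1:1 with compound dilutions. Cytopathicity read by trypan blue dye exclusion after 5 days. EC₅₀ is the concentration giving 50% protection against the virus-induced loss of cell viability.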

MT4 = assay: Cytotoxic concentration required to inhibit MT-4 cell proliferation by 50%; format: functional; conditions: Homo sapiens
In short: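 Mock-infected MT-4 cells (3 × 10⁵/mL) incubated with compound dilutions; CC₅₀ is the concentration that reduces the number of viable MT-4 cells by 50%.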

CCRF-CEM = assay: Cytostatic concentration required to inhibit CEM cell proliferation by 50%; format: functional; conditions: Homo sapiens
In short: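 CEM cells (4 × 10⁵/mL) exposed to compound dilutions without virus; CC₅₀ is the concentration that inhibits CEM cell proliferation by 50%.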

[3] = Effective concentration required to inhibit HIV-1 induced cytopathicity in MT-4 cell culture by 50%.; conditions: mt4

| Compound | EC50 [1] | EC50 [2] | CC50 (MT4) | CC50 (CCRF-CEM) | EC50 [3] |
| --- | --- | --- | --- | --- | --- |
| COC(=O)/C=C/C1=C(N)[C@@]2(OS1(=O)=O)[C@@H](CO[Si](C)(C)C(C)(C)C)O[C@@H](n1cc(C)c(=O)n(C)c1=O)[C@@H]2O[Si](C)(C)C(C)(C)C | > 2 µM | > 10 µM | 55 µM | 37 µM | – |
| CNC1=C(C)S(=O)(=O)O[C@@]12[C@@H](CO[Si](C)(C)C(C)(C)C)O[C@@H](n1cc(C)c(=O)n(C)c1=O)[C@@H]2O[Si](C)(C)C(C)(C)C | > 250 µM | > 250 µM | > 250 µM | 234 µM | – |
| Cc1cn([C@@H]2O[C@H](CO[Si](C)(C)C(C)(C)C)[C@@]3(OS(=O)(=O)C(Cl)=C3N)[C@H]2O[Si](C)(C)C(C)(C)C)c(=O)[nH]c1=O | > 10 µM | > 10 µM | 5.4 µM | 7 µM | – |
| Cc1cn([C@@H]2O[C@H](CO[Si](C)(C)C(C)(C)C)[C@@]3(OS(=O)(=O)C(I)=C3N)[C@H]2O[Si](C)(C)C(C)(C)C)c(=O)n(C)c1=O | > 2 µM | > 10 µM | 3.9 µM | 5.6 µM | – |
| COC(=O)/C=C/C1=C(N)[C@@]2(OS1(=O)=O)[C@@H](CO[Si](C)(C)C(C)(C)C)O[C@@H](n1cc(C)c(=O)[nH]c1=O)[C@@H]2O[Si](C)(C)C(C)(C)C | 7.3 µM | 9.9 µM | 29 µM | 39 µM | – |
| C=CCC1=C(N)[C@@]2(OS1(=O)=O)[C@@H](CO[Si](C)(C)C(C)(C)C)O[C@@H](n1cc(C)c(=O)n(C)c1=O)[C@@H]2O[Si](C)(C)C(C)(C)C | > 50 µM | > 50 µM | 82 µM | 45 µM | – |
| CC#CC1=C(N)[C@@]2(OS1(=O)=O)[C@@H](CO[Si](C)(C)C(C)(C)C)O[C@@H](n1cc(C)c(=O)n(C)c1=O)[C@@H]2O[Si](C)(C)C(C)(C)C | > 2 µM | > 2 µM | 3.3 µM | 5 µM | – |
| Cc1cn([C@@H]2O[C@H](CO[Si](C)(C)C(C)(C)C)C3(OS(=O)(=O)C=C3N)[C@H]2O[Si](C)(C)C(C)(C)C)c(=O)[nH]c1=O (stereo partly specified) | > 10 µM | > 10 µM | 12 µM | – | 0.06 µM |
| Cc1cn([C@@H]2O[C@H](CO[Si](C)(C)C(C)(C)C)[C@@]3(OS(=O)(=O)C(/C=C/CO)=C3N)[C@H]2O[Si](C)(C)C(C)(C)C)c(=O)[nH]c1=O | 1.2 µM | 5.4 µM | 17 µM | 18 µM | – |
| C=CC1=C(N)[C@@]2(OS1(=O)=O)[C@@H](CO)O[C@@H](n1cc(C)c(=O)[nH]c1=O)[C@@H]2O[Si](C)(C)C(C)(C)C | > 50 µM | > 50 µM | 47 µM | 76 µM | – |
| Cc1cn([C@@H]2O[C@H](CO[Si](C)(C)C(C)(C)C)[C@@]3(OS(=O)(=O)C(CC(N)=O)=C3NCC(N)=O)[C@H]2O[Si](C)(C)C(C)(C)C)c(=O)n(C)c1=O | > 2 µM | > 2 µM | 3.2 µM | 3.9 µM | – |
| CC1=C(N)[C@@]2(OS1(=O)=O)[C@@H](CO[Si](C)(C)C(C)(C)C)O[C@@H](n1cc(C)c(=O)n(C)c1=O)[C@@H]2O[Si](C)(C)C(C)(C)C | > 50 µM | > 250 µM | > 250 µM | 10 µM | – |
| Cc1cn([C@@H]2O[C@H](CO[Si](C)(C)C(C)(C)C)[C@@]3(OS(=O)(=O)C(/C=C/CO)=C3N)[C@H]2O[Si](C)(C)C(C)(C)C)c(=O)n(C)c1=O | 5.7 µM | > 10 µM | 13 µM | 18 µM | – |
| Cc1cn([C@@H]2O[C@H](CO[Si](C)(C)C(C)(C)C)[C@@]3(OS(=O)(=O)C(Br)=C3N)[C@H]2O[Si](C)(C)C(C)(C)C)c(=O)[nH]c1=O | > 10 µM | > 10 µM | 18 µM | 17 µM | – |
| Cc1cn([C@@H]2O[C@H](CO[Si](C)(C)C(C)(C)C)[C@@]3(OS(=O)(=O)C(c4ccsc4)=C3N)[C@H]2O[Si](C)(C)C(C)(C)C)c(=O)n(C)c1=O | > 2 µM | > 2 µM | 3.9 µM | 33 µM | – |
| Cc1cn([C@@H]2O[C@H](CO[Si](C)(C)C(C)(C)C)[C@@]3(OS(=O)(=O)C(c4ccccc4)=C3N)[C@H]2O[Si](C)(C)C(C)(C)C)c(=O)n(C)c1=O | – | > 50 µM | 24 µM | 65 µM | – |
| C=CCNC1=CS(=O)(=O)O[C@@]12[C@@H](CO[Si](C)(C)C(C)(C)C)O[C@@H](n1cc(C)c(=O)n(C)c1=O)[C@@H]2O[Si](C)(C)C(C)(C)C | > 50 µM | > 50 µM | 25 µM | 126 µM | – |
| Cc1cn([C@@H]2O[C@H](CO[Si](C)(C)C(C)(C)C)[C@@]3(OS(=O)(=O)C(I)=C3N)[C@H]2O[Si](C)(C)C(C)(C)C)c(=O)[nH]c1=O | > 2 µM | > 2 µM | 4.3 µM | 4 µM | – |
| Cc1cn([C@@H]2O[C@H](CO[Si](C)(C)C(C)(C)C)[C@@]3(OS(=O)(=O)C=C3N)[C@H]2O[Si](C)(C)C(C)(C)C)c(=O)n(C)c1=O | > 250 µM | > 250 µM | 230 µM | – | – |
| C=CC1=C(N)[C@@]2(OS1(=O)=O)[C@@H](CO[Si](C)(C)C(C)(C)C)O[C@@H](n1cc(C)c(=O)[nH]c1=O)[C@@H]2O[Si](C)(C)C(C)(C)C | 4 µM | 3.3 µM | 24 µM | 36 µM | – |
| Cc1cn([C@@H]2O[C@H](CO[Si](C)(C)C(C)(C)C)[C@@]3(OS(=O)(=O)C(c4ccccc4)=C3N)[C@H]2O[Si](C)(C)C(C)(C)C)c(=O)[nH]c1=O | > 2 µM | > 50 µM | 55 µM | 37 µM | – |
| CCOC(=O)/C=C/C1=C(N)[C@@]2(OS1(=O)=O)[C@@H](CO[Si](C)(C)C(C)(C)C)O[C@@H](n1cc(C)c(=O)[nH]c1=O)[C@@H]2O[Si](C)(C)C(C)(C)C | > 10 µM | > 50 µM | 40 µM | 174 µM | – |
